Measured values collected from several papers.
Compare with care: the assays were run in different laboratories.
Cell line: A549
Observed: cell growth or viability

C(=N\Nc1cc(N/N=C/c2cccc3cccnc23)ncn1)/c1cccc2cccnc12 — IC50 (MTT; 48 h): 14.8 µM
CC(=NNC(=O)c1cc(-c2ccccc2)n(-c2ccc(S(N)(=O)=O)cc2)n1)c1ccc(Br)cc1 — IC50 (fluorescence; 48 h): 25.9 µM
CCCCn1cnc2ccc(-c3ccc(NC(C)=O)nc3)cc2c1=O — IC50 (CCK-8; 72 h): > 10 µM
Cc1cc(NS(=O)(=O)c2ccc(NC(=O)/C(C#N)=C/c3ccc(N4CCCCC4)cc3)cc2)no1 — IC50 (MTT; 48 h): 36.4 µM
C/C(=N\CCNCC/N=C(\C)c1c(O)c2ccccc2oc1=O)c1c(O)c2ccccc2oc1=O — IC50 (MTT; 48 h): 8.75 µM
CCCCn1cnc2ccc(-c3ccc4sc(NC(=O)Nc5ccc(F)cc5)nc4c3)cc2c1=O — IC50 (MTT; 72 h): 1.27 µM
NNc1nc2ccc(Br)cc2c(=O)n1-c1ccc(Cl)cc1 — IC50 (MTT; 48 h): 79.2 µM
CCCCC(=O)Nc1cc(F)c(-c2ccc3ncn(CCC)c(=O)c3c2)cn1 — IC50 (CCK-8; 72 h): 1.58 µM
CC(C)NC(=O)Nc1nc2cc(-c3ccc4ncn(Cc5ccccc5)c(=O)c4c3)ccc2s1 — IC50 (MTT; 72 h): > 20 µM
Cc1ccc(C(=O)Nc2ccc(-c3ccc4ncn(Cc5ccccc5)c(=O)c4c3)cn2)cc1 — IC50 (CCK-8; 72 h): > 10 µM
CN1CCC(NC2CCc3[nH]c4c(C(N)=O)ccc(-c5ccccc5Cl)c4c3C2)CC1 (centres unmarked) — IC50: 0.0301 µM
COc1cccc(NC(=O)Nc2nc3cc(-c4ccc5ncn(CCN(C)C)c(=O)c5c4)ccc3s2)c1 — IC50 (MTT; 72 h): 0.91 µM
OC1CCN(c2ccc(/C=N/NC(=S)Nc3ccc(F)cc3)cc2)CC1 — IC50 (MTT; 24 h): 2.81 µM
CCCc1cc2cc(-n3nc(C)c4c3CC(C)(C)CC4=O)cc(N3CCC(O)CC3)c2c(=O)[nH]1 — IC50 (MTS): 7.38 µM
O=C(Nc1ccc(-c2ccc3ncn(Cc4ccccc4)c(=O)c3c2)cn1)C1CCCC1 — IC50 (CCK-8; 72 h): > 10 µM
COc1ccc(CNc2ccc(C(=O)O)cc2)cc1 — IC50 (resazurin; 72 h): > 100 µM
O=C(N[C@@H](CSCc1ccccc1)C(=O)NO)c1ccccc1 — IC50 (MTT; 48 h): 201 µM
CCCCC(=O)Nc1ccc(-c2cnc3ccn(CCC)c(=O)c3c2)cn1 — IC50 (CCK-8; 72 h): > 10 µM
O=C(C=Cc1cccs1)c1ccc(OCCOc2ccc(C(=O)C=Cc3cccs3)cc2)cc1 — IC50 (MTT; 48 h): 42 µM
CCCCC(=O)Nc1ccc(-c2ccc3ncn(CC4CC4)c(=O)c3c2)cn1 — IC50 (CCK-8; 72 h): 0.42 µM
COc1cc(CNc2ccc(C(=O)O)cc2)cc(OC)c1O — IC50 (resazurin; 72 h): > 100 µM
Cc1cccc(NC(=O)Nc2ccc(-c3ccc4ncn(Cc5ccccc5)c(=O)c4c3)cn2)c1 — IC50 (CCK-8; 72 h): > 10 µM
S=C(N/N=C/c1cccc2cc3ccccc3nc12)Nc1ccccc1 — IC50 (MTT; 48 h): > 50 µM
